Key:
[1] = biological target: T1, Tyrosine-protein kinase JAK2 (Homo sapiens, UniProt O60674); experiment: Inhibition of N-terminal His-tagged human JAK2 catalytic domain (826 to 1132 resiudes) expressed in baculovirus expression system at 100 nM using FAM-labeled peptide as substrate preincubated for 10 mins followed by substrate addition measured after 1 hr in presence of ATP by mobility shift assay relative to control
How it was run: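 Single-concentration (100 nM) percent inhibition in the mobility-shift JAK2 assay. Enzyme was preincubated with compound for 10 min at room temperature in HEPES pH 7.5/Brij-35 buffer. FAM-peptide and ATP were then added and the reaction run for 1 h at 28 °C before EDTA stop. Inhibition = (max−conversion)/(max−min)×100. Each compound was tested at least twice and the values averaged.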

HEL = experiment: Antiproliferative activity against human HEL cells assessed as growth inhibition after 72 hrs by CCK-8 assay; type: functional
How it was run: (§1)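 CCK-8 viability readout. Cells were cultured in RPMI 1640 with 10% FBS and 1% penicillin/streptomycin and seeded at 3000 (HEL), 5000 (MV4-11) or 3000 (HL60) cells/well. Increasing compound concentrations were applied for 72 h, then CCK-8 was added for a further 3 h and absorbance read at 450 nm. Inhibition = (1−A_sample/A_control)×100, normalized to DMSO controls. Value is the mean of three independent measurements, obtained by curve fitting.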

MV4-11 = experiment: Antiproliferative activity against human MV4-11 cells assessed as growth inhibition after 72 hrs by CCK-8 assay; type: functional; details: MV4-11, 72 h; how it was run: as §1
HL-60 = experiment: Antiproliferative activity against human HL60 cells assessed as growth inhibition after 72 hrs by CCK-8 assay; type: functional; details: HL-60, 72 h; how it was run: as §1
[2] = biological target: T1, Tyrosine-protein kinase JAK2; experiment: Inhibition of N-terminal His-tagged human JAK2 catalytic domain (826 to 1132 resiudes) expressed in baculovirus expression system using FAM-labeled peptide as substrate preincubated for 10 mins followed by substrate addition measured after 1 hr in presence of ATP by mobility shift assay
How it was run: (§2)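 Caliper mobility-shift assay with recombinant kinase in 50 mM HEPES pH 7.5, 0.0015% Brij-35. Compound was diluted from DMSO and preincubated with enzyme for 10 min at room temperature. FAM-labeled peptide plus ATP was then added and the reaction run for 1 h at 28 °C. It was stopped with an EDTA (50 mM) buffer. Conversion gave percent inhibition relative to max/min controls, and IC50 came from a four-parameter Hill fit. Duplicate wells were used.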

[3] = biological target: T2, Receptor-type tyrosine-protein kinase FLT3 (Homo sapiens, UniProt P36888); experiment: Inhibition of N-terminal GST-tagged human FLT3 cytoplasmic domain (564 to 993 residues) expressed in baculovirus expression system musing FAM-labeled peptide as substrate preincubated for 10 mins followed by substrate addition measured after 1 hr in presence of ATP by mobility shift assay; how it was run: as §2
T2 sequence (P36888 whole entry): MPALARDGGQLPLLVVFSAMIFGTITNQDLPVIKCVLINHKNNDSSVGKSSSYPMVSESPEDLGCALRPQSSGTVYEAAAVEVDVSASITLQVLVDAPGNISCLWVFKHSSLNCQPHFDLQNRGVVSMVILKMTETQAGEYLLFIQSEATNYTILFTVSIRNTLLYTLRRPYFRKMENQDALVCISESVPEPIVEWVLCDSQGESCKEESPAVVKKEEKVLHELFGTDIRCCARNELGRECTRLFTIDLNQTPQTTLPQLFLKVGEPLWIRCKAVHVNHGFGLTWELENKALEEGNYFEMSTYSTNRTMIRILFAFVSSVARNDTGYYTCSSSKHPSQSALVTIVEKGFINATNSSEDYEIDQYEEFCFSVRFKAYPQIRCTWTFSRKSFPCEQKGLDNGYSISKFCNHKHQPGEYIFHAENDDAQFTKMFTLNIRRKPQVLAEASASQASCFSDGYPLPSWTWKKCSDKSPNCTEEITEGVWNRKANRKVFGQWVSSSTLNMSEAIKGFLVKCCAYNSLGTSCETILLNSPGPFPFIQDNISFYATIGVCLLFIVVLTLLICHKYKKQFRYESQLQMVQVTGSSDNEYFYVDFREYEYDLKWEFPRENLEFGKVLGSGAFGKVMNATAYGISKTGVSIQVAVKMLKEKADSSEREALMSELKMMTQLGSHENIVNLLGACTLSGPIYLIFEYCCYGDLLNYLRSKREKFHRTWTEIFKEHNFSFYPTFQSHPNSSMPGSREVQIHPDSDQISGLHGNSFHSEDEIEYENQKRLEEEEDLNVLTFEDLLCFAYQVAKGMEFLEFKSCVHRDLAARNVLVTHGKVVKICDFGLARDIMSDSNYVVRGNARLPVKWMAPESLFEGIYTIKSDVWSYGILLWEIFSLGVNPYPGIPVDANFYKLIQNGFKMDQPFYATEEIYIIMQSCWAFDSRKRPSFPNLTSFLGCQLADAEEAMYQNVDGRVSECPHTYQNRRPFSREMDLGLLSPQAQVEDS

[4] = biological target: Receptor-type tyrosine-protein kinase FLT3 (Homo sapiens) (UniProt P36888); details: at 100 nM

T1 sequence (O60674 whole entry, the tested form may be a part): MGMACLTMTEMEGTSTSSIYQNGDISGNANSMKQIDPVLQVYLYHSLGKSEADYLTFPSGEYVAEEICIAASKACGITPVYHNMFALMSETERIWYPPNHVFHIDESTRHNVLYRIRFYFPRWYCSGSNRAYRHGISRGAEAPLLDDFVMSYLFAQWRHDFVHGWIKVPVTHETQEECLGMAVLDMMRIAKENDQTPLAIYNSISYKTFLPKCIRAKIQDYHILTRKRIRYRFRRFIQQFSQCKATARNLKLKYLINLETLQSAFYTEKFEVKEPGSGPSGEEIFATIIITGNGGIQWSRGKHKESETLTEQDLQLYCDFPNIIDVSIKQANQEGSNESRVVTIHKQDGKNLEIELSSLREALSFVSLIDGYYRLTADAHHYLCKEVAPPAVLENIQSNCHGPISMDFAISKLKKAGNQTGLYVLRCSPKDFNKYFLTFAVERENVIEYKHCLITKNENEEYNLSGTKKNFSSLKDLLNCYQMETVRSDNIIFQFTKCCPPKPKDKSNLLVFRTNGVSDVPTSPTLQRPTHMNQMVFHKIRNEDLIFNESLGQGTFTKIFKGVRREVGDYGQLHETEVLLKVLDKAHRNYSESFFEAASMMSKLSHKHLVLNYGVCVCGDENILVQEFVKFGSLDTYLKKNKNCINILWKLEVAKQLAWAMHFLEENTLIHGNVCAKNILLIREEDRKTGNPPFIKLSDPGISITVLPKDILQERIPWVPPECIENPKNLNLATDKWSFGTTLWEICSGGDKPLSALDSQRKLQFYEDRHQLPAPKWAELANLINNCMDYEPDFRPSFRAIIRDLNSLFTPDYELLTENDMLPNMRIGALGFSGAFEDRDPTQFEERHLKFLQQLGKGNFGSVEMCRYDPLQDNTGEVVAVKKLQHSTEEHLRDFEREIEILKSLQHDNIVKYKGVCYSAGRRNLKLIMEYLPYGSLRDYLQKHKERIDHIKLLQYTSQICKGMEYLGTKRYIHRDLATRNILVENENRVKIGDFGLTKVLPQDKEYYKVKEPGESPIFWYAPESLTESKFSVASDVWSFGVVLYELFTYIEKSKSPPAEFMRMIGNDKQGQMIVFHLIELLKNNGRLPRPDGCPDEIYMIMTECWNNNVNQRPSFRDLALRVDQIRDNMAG

Structure (SMILES) | inhibition [1] [%] | GI50 (HEL) [µM] | GI50 (MV4-11) [µM] | GI50 (HL-60) [µM] | IC50 [2] [µM] | IC50 [3] [µM] | inhibition [4] [%]
CC(=O)c1ccc(NC(=O)N2CCN(c3ccnc(Nc4ccc(N5CCN(C)CC5)cc4)n3)CC2)cc1 | 80.8 | 14.1 | 32 | 46.4 | 0.0138 | 0.012 | 87.5
CN1CCN(c2ccc(Nc3nccc(N4CCN(C(=O)Nc5ccc(S(N)(=O)=O)cc5)CC4)n3)cc2)CC1 | 76 | > 50 |  |  |  |  | 86
NS(=O)(=O)c1ccc(NC(=O)N2CCN(c3ccnc(Nc4ccc(N5CCOCC5)cc4)n3)CC2)cc1 | 86 | > 50 | > 50 | > 50 | 0.0093 | 0.03 | 79.7
CCN(CC)c1ccc(NC(=O)N2CCN(c3ccnc(Nc4ccc(N5CCOCC5)cc4)n3)CC2)cc1 | 41.2 |  |  |  |  |  | 0
COc1ccc(NC(=O)N2CCN(c3ccnc(Nc4ccc(N5CCOCC5)cc4)n3)CC2)cc1 | 48.7 |  |  |  |  |  | 21.7
O=C(Nc1ccc([N+](=O)[O-])cc1)N1CCN(c2ccnc(Nc3ccc(N4CCOCC4)cc3)n2)CC1 | 79.3 |  |  |  |  |  | 84.4
COC(=O)c1ccc(NC(=O)N2CCN(c3ccnc(Nc4ccc(N5CCOCC5)cc4)n3)CC2)cc1 | 64.4 |  |  |  |  |  | 62.8
NC(=O)c1cccc(NC(=O)N2CCN(c3ccnc(Nc4ccc(N5CCOCC5)cc4)n3)CC2)c1 | 74 |  |  |  |  |  | 39.8
NS(=O)(=O)c1ccc(NC(=O)N2CCN(c3ccnc(Nc4ccc(OCCN5CCCC5)cc4)n3)CC2)cc1 | 59 | > 50 |  |  |  |  | 82
NC(=O)c1ccccc1NC(=O)N1CCN(c2ccnc(Nc3ccc(N4CCOCC4)cc3)n2)CC1 | 9.5 |  |  |  |  |  | 12.5
CN1CCN(c2ccc(Nc3nccc(N4CCN(C(=O)Nc5ccc(C(N)=O)cc5)CC4)n3)cc2)CC1 | 84 | > 50 |  |  |  |  | 85
O=C(Nc1ccccc1C(F)(F)F)N1CCN(c2ccnc(Nc3ccc(N4CCOCC4)cc3)n2)CC1 | 21.8 |  |  |  |  |  | 15
O=C(Nc1ccc(C(F)(F)F)cc1)N1CCN(c2ccnc(Nc3ccc(N4CCOCC4)cc3)n2)CC1 | 35.2 |  |  |  |  |  | 36.5
N#CCNC(=O)c1ccc(-c2ccnc(Nc3ccc(N4CCOCC4)cc3)n2)cc1 | 94.7 |  |  |  |  |  | 
CC(=O)c1ccc(NC(=O)N2CCN(c3ccnc(Nc4ccc(N5CCC(C)CC5)cc4)n3)CC2)cc1 | 53 | 26.4 |  |  |  |  | 54
N#Cc1ccc(NC(=O)N2CCN(c3ccnc(Nc4ccc(N5CCOCC5)cc4)n3)CC2)cc1 | 78 |  |  |  |  |  | 70.8
O=C(Nc1ccc(F)cc1)N1CCN(c2ccnc(Nc3ccc(N4CCOCC4)cc3)n2)CC1 | 54.8 |  |  |  |  |  | 27.8
CCc1ccc(NC(=O)N2CCN(c3ccnc(Nc4ccc(N5CCOCC5)cc4)n3)CC2)cc1 | 53.3 |  |  |  |  |  | 27.4

Structure (SMILES) | inhibition [1] [%] | GI50 (HEL) [µM] | GI50 (MV4-11) [µM] | GI50 (HL-60) [µM] | IC50 [2] [µM] | IC50 [3] [µM] | inhibition [4] [%]
NC(=O)c1ccc(NC(=O)N2CCN(c3ccnc(Nc4ccc(N5CCOCC5)cc4)n3)CC2)cc1 | 86.3 | > 50 | > 50 | > 50 | 0.011 | 0.021 | 81.1
CC(=O)c1ccc(NC(=O)N2CCN(c3ccnc(Nc4ccc(N5CCSCC5)cc4)n3)CC2)cc1 | 73.9 | 4.7 | 17.8 | > 50 | 0.0298 | 0.04 | 77.6
NC(=O)c1ccc(NC(=O)N2CCN(c3ccnc(Nc4ccc(OCCN5CCCC5)cc4)n3)CC2)cc1 | 53 | > 50 |  |  |  |  | 74
O=C(Nc1ccccc1)N1CCN(c2ccnc(Nc3ccc(N4CCOCC4)cc3)n2)CC1 | 53.7 |  |  |  |  |  | 27.8
O=C(Nc1cccc(C(F)(F)F)c1)N1CCN(c2ccnc(Nc3ccc(N4CCOCC4)cc3)n2)CC1 | 35.2 |  |  |  |  |  | 36.5
N#Cc1cccc(NC(=O)N2CCN(c3ccnc(Nc4ccc(N5CCOCC5)cc4)n3)CC2)c1 | 8.1 |  |  |  |  |  | 15.9
CNC(=O)c1ccc(NC(=O)N2CCN(c3ccnc(Nc4ccc(N5CCOCC5)cc4)n3)CC2)cc1 | 68.1 |  |  |  |  |  | 35.8
CC(=O)c1ccc(NC(=O)N2CCN(c3ccnc(Nc4ccc(OCCCN5CCOCC5)cc4)n3)CC2)cc1 | 60.9 | 10.7 |  |  |  |  | 70.9
CC(=O)c1ccc(NC(=O)N2CCN(c3ccnc(Nc4ccc(OCCN5CCOCC5)cc4)n3)CC2)cc1 | 61.7 | 8.9 |  |  |  |  | 70.6
CC(=O)c1ccc(NC(=O)N2CCN(c3ccnc(Nc4ccc(OCCN5CCCC5)cc4)n3)CC2)cc1 | 45 | 30.3 |  |  |  |  | 69
CC(=O)c1cccc(NC(=O)N2CCN(c3ccnc(Nc4ccc(N5CCOCC5)cc4)n3)CC2)c1 | 2 |  |  |  |  |  | 3.3
CC(=O)c1ccccc1NC(=O)N1CCN(c2ccnc(Nc3ccc(N4CCOCC4)cc3)n2)CC1 | 18.9 |  |  |  |  |  | 13.8
CS(=O)(=O)c1ccc(NC(=O)N2CCN(c3ccnc(Nc4ccc(N5CCOCC5)cc4)n3)CC2)cc1 | 75.8 |  |  |  |  |  | 53.9
CC(C)Oc1ccc(NC(=O)N2CCN(c3ccnc(Nc4ccc(N5CCOCC5)cc4)n3)CC2)cc1 | 11.1 |  |  |  |  |  | 22.9
CC(=O)c1ccc(NC(=O)N2CCN(c3ccnc(Nc4ccc(OCCCN5CCCC5)cc4)n3)CC2)cc1 | 60.7 | 3.3 | 11 | 29.4 | 0.065 | 0.013 | 83.2
COC(=O)CNC(=O)c1ccc(NC(=O)N2CCN(c3ccnc(Nc4ccc(N5CCOCC5)cc4)n3)CC2)cc1 | 40.6 |  |  |  |  |  | 33.1
O=C(Nc1ccc(C(=O)N2CCOCC2)cc1)N1CCN(c2ccnc(Nc3ccc(N4CCOCC4)cc3)n2)CC1 | 20 |  |  |  |  |  | 17.2
C1=N/C2=N/c3ccc(OCCN4CCCC4)c(c3)COC/C=C/COCc3cccc(c3)C(=C1)N2 [PACRITINIB] | 92 | 1.1 | 1.6 | 1.4 |  |  | 

— ChEMBL document CHEMBL4359878, “Discovery of 4-piperazinyl-2-aminopyrimidine derivatives as dual inhibitors of JAK2 and FLT3” (Eur J Med Chem, 2019)
